Measured values taken from ChEMBL document CHEMBL4043283, “Discovery and Preclinical Development of IIIM-290, an Orally Active Potent Cyclin-Dependent Kinase Inhibitor” (J Med Chem, 2018).
pIC50: −log10 of the molar value.

Key:
PC-3 [1] = test: Growth inhibition of human PC3 cells after 48 hrs by MTT assay; type: functional; settings: PC-3, 48 h
How it was run: (§1)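 Cancer cell lines sourced from the National Cancer Institute (USA). Cells kept in appropriate growth medium at 37 °C, 95% humidity, 5% CO2. Antiproliferation read by tetrazolium (MTT) assay. GI50 values were determined only for compounds selected after an initial single-concentration screen.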

CDK9/cyclin T1 = CDK9/cyclin T1 (Homo sapiens, UniProt P50750); test: Inhibition of CDK9/cyclin T1 (unknown origin) using YSPTSPSYSPTSPSYSPTSPKKK as substrate after 30 mins in presence of [33P]-gamma-ATP by filter binding assay; type: protein-complex assay
Chain of CDK9/cyclin T1 (O60563 whole entry): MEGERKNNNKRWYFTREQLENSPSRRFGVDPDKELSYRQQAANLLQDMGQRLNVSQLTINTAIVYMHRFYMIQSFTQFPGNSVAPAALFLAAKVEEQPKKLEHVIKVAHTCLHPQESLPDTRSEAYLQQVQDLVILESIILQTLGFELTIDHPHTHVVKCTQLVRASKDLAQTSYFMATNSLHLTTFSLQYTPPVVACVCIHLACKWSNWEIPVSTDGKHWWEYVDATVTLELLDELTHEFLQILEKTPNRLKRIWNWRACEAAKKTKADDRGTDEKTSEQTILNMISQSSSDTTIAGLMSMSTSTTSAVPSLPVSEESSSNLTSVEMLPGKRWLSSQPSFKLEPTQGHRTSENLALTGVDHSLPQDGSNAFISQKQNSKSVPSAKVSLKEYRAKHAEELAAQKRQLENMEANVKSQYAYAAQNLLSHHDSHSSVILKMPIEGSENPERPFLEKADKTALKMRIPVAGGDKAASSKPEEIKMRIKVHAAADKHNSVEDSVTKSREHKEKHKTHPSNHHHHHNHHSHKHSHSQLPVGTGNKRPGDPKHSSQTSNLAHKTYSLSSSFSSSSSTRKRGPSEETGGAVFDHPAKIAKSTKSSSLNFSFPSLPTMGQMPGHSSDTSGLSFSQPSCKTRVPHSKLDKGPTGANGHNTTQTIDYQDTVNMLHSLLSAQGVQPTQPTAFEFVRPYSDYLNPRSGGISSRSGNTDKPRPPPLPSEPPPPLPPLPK
Chain of CDK9/cyclin T1 (P50750 whole entry): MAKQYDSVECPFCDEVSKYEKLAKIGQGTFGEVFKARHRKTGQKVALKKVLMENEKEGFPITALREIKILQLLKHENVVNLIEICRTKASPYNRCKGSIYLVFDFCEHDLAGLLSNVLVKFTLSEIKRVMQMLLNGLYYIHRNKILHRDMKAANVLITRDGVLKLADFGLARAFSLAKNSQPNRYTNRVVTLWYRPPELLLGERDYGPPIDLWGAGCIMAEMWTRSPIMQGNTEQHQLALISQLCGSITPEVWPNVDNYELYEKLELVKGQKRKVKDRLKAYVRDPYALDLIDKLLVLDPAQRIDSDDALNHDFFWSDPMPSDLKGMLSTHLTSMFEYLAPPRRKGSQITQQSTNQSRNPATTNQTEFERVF

PC-3 [2] = test: Growth inhibition of human PC3 cells at 10 uM after 48 hrs by MTT assay relative to control; type: functional; settings: PC-3, 48 h, read-out: GI
How it was run: (§2)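 Single-concentration primary screen at 10 μM by MTT assay. Cells were NCI-sourced cancer lines grown in appropriate medium at 37 °C, 95% humidity, 5% CO2. Growth inhibition is expressed relative to control.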

MIA PaCa-2 [3] = test: Growth inhibition of human MIAPaCa2 cells at 10 uM after 48 hrs by MTT assay relative to control; type: functional; settings: MIA PaCa-2, 48 h, read-out: GI; how it was run: as §2
MIA PaCa-2 [4] = test: Growth inhibition of human MIAPaCa2 cells after 48 hrs by MTT assay; type: functional; settings: MIA PaCa-2, 48 h; how it was run: as §1
[5] = target: CDK9/cyclin T1 (Homo sapiens) (UniProt O60563+P50750); test: Inhibition of CDK9/cyclin T1 (unknown origin) at 0.5 uM using YSPTSPSYSPTSPSYSPTSPKKK as substrate after 30 mins in presence of [33P]-gamma-ATP by filter binding assay relative to control; type: protein-complex assay
MCF7 [6] = test: Growth inhibition of human MCF7 cells after 48 hrs by MTT assay; type: functional; settings: MCF7, 48 h; how it was run: as §1
[7] = target: CDK2/Cyclin A2 (Homo sapiens) (UniProt P24941+P20248); test: Inhibition of CDK2/cyclin A (unknown origin) at 0.5 uM using histone H1 as substrate after 30 mins in presence of [33P]-gamma-ATP by filter binding assay relative to control; type: protein-complex assay
Homo sapiens = species on record: Homo sapiens; test: Selectivity ratio of IC50 for CDK2/cyclin A (unknown origin) to IC50 for CDK9/cyclin T1 (unknown origin)
CDK2/Cyclin A2 = CDK2/Cyclin A2 (Homo sapiens, UniProt P24941); test: Inhibition of CDK2/cyclin A (unknown origin) using histone H1 as substrate after 30 mins in presence of [33P]-gamma-ATP by filter binding assay; type: protein-complex assay
MCF7 [8] = test: Growth inhibition of human MCF7 cells at 10 uM after 48 hrs by MTT assay relative to control; type: functional; settings: MCF7, 48 h, read-out: GI; how it was run: as §2
Caco-2 [9] = test: Growth inhibition of human Caco2 cells at 10 uM after 48 hrs by MTT assay relative to control; type: functional; settings: Caco-2, 48 h, read-out: GI; how it was run: as §2
HL-60 [10] = test: Growth inhibition of human HL60 cells at 10 uM after 48 hrs by MTT assay relative to control; type: functional; settings: HL-60, 48 h, read-out: GI; how it was run: as §2
Caco-2 [11] = test: Growth inhibition of human Caco2 cells after 48 hrs by MTT assay; type: functional; settings: Caco-2, 48 h; how it was run: as §1
HL-60 [12] = test: Growth inhibition of human HL60 cells after 48 hrs by MTT assay; type: functional; settings: HL-60, 48 h; how it was run: as §1
MIA PaCa-2 [13] = test: Cell cycle arrest in human MIAPaCa2 cells assessed as accumulation at G2 phase at 2 uM after 24 hrs by propidium iodide staining-based flow cytometric method (reference value: 30%); type: functional
MIA PaCa-2 [14] = test: Induction of apoptosis in human MIAPaCa2 cells at 2 uM after 24 hrs by propidium iodide staining-based flow cytometric method relative to control; type: functional
MIA PaCa-2 [15] = test: Cell cycle arrest in human MIAPaCa2 cells assessed as accumulation at G1 phase at 2 uM after 24 hrs by propidium iodide staining-based flow cytometric method (reference value: 36%); type: functional
MIA PaCa-2 [16] = test: Cell cycle arrest in human MIAPaCa2 cells assessed as accumulation at S phase at 2 uM after 24 hrs by propidium iodide staining-based flow cytometric method (reference value: 33%); type: functional

| SMILES | GI50 (PC-3 [1]) [µM] | pIC50 (CDK9/cyclin T1) | inhibition of growth at 10 µM (PC-3 [2]) [%] | inhibition of growth at 10 µM (MIA PaCa-2 [3]) [%] | GI50 (MIA PaCa-2 [4]) [µM] | inhibition [5] [%] | GI50 (MCF7 [6]) [µM] | inhibition [7] [%] | Ratio IC50 (Homo sapiens) | pIC50 (CDK2/Cyclin A2) | inhibition of growth at 10 µM (MCF7 [8]) [%] | inhibition of growth at 10 µM (Caco-2 [9]) [%] | inhibition of growth at 10 µM (HL-60 [10]) [%] | GI50 (Caco-2 [11]) [µM] | GI50 (HL-60 [12]) [µM] | Activity (MIA PaCa-2 [13]) [%] | Activity (MIA PaCa-2 [14]) [%] | Activity (MIA PaCa-2 [15]) [%] | Activity (MIA PaCa-2 [16]) [%] |
| --- | --- | --- | --- | --- | --- | --- | --- | --- | --- | --- | --- | --- | --- | --- | --- | --- | --- | --- | --- |
| CN1CC[C@H](c2c(O)cc(O)c3c(=O)cc(/C=C/c4c(F)c(F)c(F)c(F)c4F)oc23)[C@H](O)C1 | 2 | 7.94 | 82 | 89 | 1 | 92 | 8 | 42 | 52 | 6.22 | 64 | 59 | 80 | 8 | 3 | – | – | – | – |
| CN1CC[C@H](c2c(O)cc(O)c3c(=O)cc(/C=C/c4c5ccccc5cc5ccccc45)oc23)[C@H](O)C1 | > 100 | 6.46 | 75 | 77 | 4 | 80 | 5 | 43 | – | 5.74 | 78 | 44 | 78 | 4 | 4 | – | – | – | – |
| CC[C@@]1(O)C(=O)OCc2c1cc1n(c2=O)Cc2cc3ccccc3nc2-1 [CAMPTOTHECIN] | – | – | – | – | – | – | – | – | – | – | – | – | – | – | – | 31 | 3.3 | 42 | 26 |
| CN1CC[C@H](c2c(O)cc(O)c3c(=O)cc(/C=C/c4ccc(Cl)cc4)oc23)[C@H](O)C1 | 31 | 6.51 | 12 | 88 | 2 | 71 | 49 | 2 | 10 | 5.48 | 10 | 70 | 58 | 5.6 | 8 | – | – | – | – |
| CN1CC[C@H](c2c(O)cc(O)c3c(=O)cc(/C=C/c4ccccc4F)oc23)[C@H](O)C1 | 20 | 6.59 | 25 | 60 | 3 | 60 | 8 | 9 | – | 5.82 | 62 | 68 | 62 | 7 | 8 | – | – | – | – |
| Cc1cc(=O)c2c(O)cc(OCc3ccccc3Br)c([C@H]3CCN(C)C[C@H]3O)c2o1 | – | – | 32 | 30 | – | 0 | – | 6 | – | – | 45 | 35 | 3 | – | – | – | – | – | – |
| Cc1cc(=O)c2c(O)c(CN3CCCC3C(=O)O)c(O)c([C@H]3CCN(C)C[C@H]3O)c2o1 (stereo partly drawn) | – | – | 0 | 10 | – | 0 | – | 17 | – | – | 21 | 30 | 16 | – | – | – | – | – | – |
| Cc1oc2c([C@H]3CCN(C)C[C@H]3O)c(O)cc(O)c2c(=O)c1C(O)c1ccc([N+](=O)[O-])cc1 (stereo partly drawn) | – | – | 24 | 2 | – | 8 | – | 6 | – | – | 4 | 5 | 0 | – | – | – | – | – | – |
| CN1CC[C@H](c2c(O)cc(O)c3c(=O)cc(/C=C/c4cccc(F)c4)oc23)[C@H](O)C1 | 7 | 7.54 | 67 | 67 | 2 | 88 | 3 | 53 | – | 6.33 | 83 | 61 | 60 | 8 | 8 | – | – | – | – |
| Cc1cc(=O)c2c(O)cc(O)c([C@H]3CCN(C)C[C@H]3O)c2o1 [ROHITUKINE] | 19 | – | 33 | 2 | 19 | – | 28 | – | – | – | 15 | 12 | 83 | 25 | 10 | – | – | – | – |
| Cc1cc(=O)c2c(O)cc(O)c([C@H]3CCN(C)C[C@H]3OC(=O)c3ccco3)c2o1 | – | – | 23 | 13 | – | 0 | – | 10 | – | – | 20 | 33 | 22 | – | – | – | – | – | – |
| Cc1oc2c([C@H]3CCN(C)C[C@H]3O)c(O)cc(O)c2c(=O)c1C(O)c1ccc(F)cc1 (stereo partly drawn) | – | – | 0 | 17 | – | 13 | – | 13 | – | – | 9 | 11 | 30 | – | – | – | – | – | – |
| Cc1cc(=O)c2c(O)c(CN3CCC(Cc4ccccc4)CC3)c(O)c([C@H]3CCN(C)C[C@H]3O)c2o1 | – | – | 16 | 18 | – | 0 | – | 4 | – | – | 17 | 21 | 28 | – | – | – | – | – | – |
| CN1CC[C@H](c2c(O)cc(O)c3c(=O)cc(/C=C/c4ccccc4Cl)oc23)[C@H](O)C1 | 17 | 6.80 | 22 | 59 | 8 | 75 | 9 | 10 | 10 | 5.85 | 63 | 65 | 61 | 9 | 9 | – | – | – | – |
| CN1CC[C@H](c2c(O)cc(O)c3c(=O)cc(/C=C/c4ccccc4)oc23)[C@H](O)C1 | 58 | 7.18 | 10 | 87 | 2 | 66 | 31 | 5.2 | – | 6.03 | 8 | 72 | 91 | 3.7 | 1 | – | – | – | – |
| Cc1oc2c([C@H]3CCN(C)C[C@H]3O)c(O)cc(O)c2c(=O)c1C(O)c1cccc(Cl)c1Cl (stereo partly drawn) | – | – | 20 | 2 | – | 0 | – | 0 | – | – | 7 | 3 | 12 | – | – | – | – | – | – |
| Cc1cc(=O)c2c(O)c(CN3CC(O)CC3C(=O)O)c(O)c([C@H]3CCN(C)C[C@H]3O)c2o1 (stereo partly drawn) | – | – | 0 | 23 | – | 8 | – | 10 | – | – | 25 | 19 | 28 | – | – | – | – | – | – |
| Cc1oc2c([C@H]3CCN(C)C[C@H]3O)c(O)cc(O)c2c(=O)c1C(O)c1ccc(F)c(Br)c1 (stereo partly drawn) | – | – | 72 | 9 | – | 2 | – | 2 | – | – | 14 | 6 | 25 | – | – | – | – | – | – |
| CN1CC[C@H](c2c(O)cc(O)c3c(=O)cc(/C=C/c4cccc(Cl)c4)oc23)[C@H](O)C1 | 10 | 6.55 | 53 | 52 | 10 | 53 | 2 | 5 | 10 | 5.52 | 82 | 55 | 35 | 9 | 20 | – | – | – | – |
